≈ marks a conversion by molar mass, not a printed value.

Experimental findings from ChEMBL document CHEMBL2150942, “Synthesis and antibacterial activity of novel 1,3-diphenyl-1H-pyrazoles functionalized with phenylalanine-derived rhodanines” (Eur J Med Chem, 2012) are described below.

Series [1] deals with Staphylococcus aureus. Put plainly: Antibacterial activity against Staphylococcus aureus KCTC 503 after 20 hrs by two fold serial dilution assay. The series is classed as functional. To be noted: KCTC 503, 20 h.
Series [2] concerns Staphylococcus aureus. Put plainly: Antibacterial activity against Staphylococcus aureus RN4220 after 20 hrs by two fold serial dilution assay. The series is classed as functional. The note with it: RN4220, 20 h.
Series [3] has as its system Escherichia coli. Put plainly: Antibacterial activity against Escherichia coli CCARM 1924 after 20 hrs by two fold serial dilution assay. To be noted: CCARM 1924, 20 h. The class given is functional.
Series [4] deals with Escherichia coli. Put plainly: Antibacterial activity against Escherichia coli CCARM 1356 after 20 hrs by two fold serial dilution assay. The series is classed as functional. The note with it: CCARM 1356, 20 h.
Series [5] deals with Staphylococcus aureus. Put plainly: Antibacterial activity against methicillin-resistant Staphylococcus aureus CCARM 3167 after 20 hrs by two fold serial dilution assay. The series is classed as functional. To be noted: CCARM 3167, 20 h.
The test system of series [6] is Staphylococcus aureus. In words: Antibacterial activity against methicillin-resistant Staphylococcus aureus CCARM 3506 after 20 hrs by two fold serial dilution assay. The class given is functional. The note with it: CCARM 3506, 20 h.
Series [7] relates to Staphylococcus aureus. In words: Antibacterial activity against quinolone-resistant Staphylococcus aureus CCARM 3505 after 20 hrs by two fold serial dilution assay. The class given is functional. The note with it: CCARM 3505, 20 h.
Series [8] deals with Staphylococcus aureus. Put plainly: Antibacterial activity against quinolone-resistant Staphylococcus aureus CCARM 3519 after 20 hrs by two fold serial dilution assay. The class given is functional. To be noted: CCARM 3519, 20 h.
The test system of series [9] is Staphylococcus aureus. In words: Ratio of norfloxacin MIC to compound MIC for methicillin-resistant Staphylococcus aureus CCARM 3167. The class given is functional.
Series [10] deals with Staphylococcus aureus. Put plainly: Ratio of norfloxacin MIC to compound MIC for methicillin-resistant Staphylococcus aureus CCARM 3506. The series is classed as functional.
The subject of series [11] is HeLa. Put plainly: Cytotoxicity against human HeLa cells after 48 hrs by MTT assay. The series is classed as cell-based. The gist of the method:
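HeLa cells grown in DMEM with 10% FBS and penicillin-streptomycin at 37 °C in 5% CO₂, passaged three times. About 1 × 10⁴ cells/well were seeded and attached overnight, then given a range of compound concentrations for 48 h. MTT (5 mg/ml stock) was added for 4 h, formazan dissolved in DMSO, and OD read at 570 nm. Run four times; IC50 was the concentration giving 50% growth inhibition.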
A general note: Formazan colour is commonly taken as a measure of viable cells.

Series [12] deals with HeLa. Put plainly: Cytotoxicity against human HeLa cells assessed as decrease in cell viability at 1 ug/mL after 48 hrs by MTT assay. The class given is cell-based. The essentials:
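HeLa cells (DMEM, 10% FBS, antibiotics, 37 °C, 5% CO₂) were seeded at about 1 × 10⁴ cells/well, left overnight, then exposed to compound for 48 h. Viability was read by MTT (5 mg/ml stock, 4 h), with formazan dissolved in DMSO and absorbance taken at 570 nm. Assay performed four times.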

As a reminder, the MIC is the lowest concentration found to suppress growth. For the compound `O=C(O)[C@@H](Cc1ccccc1)N1C(=O)/C(=C/c2cn(-c3ccccc3)nc2-c2ccc(Br)cc2)SC1=S`, the MIC is 16 µg/mL (≈ 27.1 µM) in series [1]; 4 µg/mL (≈ 6.77 µM) in [2]; over 64 µg/mL in series [3]; over 64 µg/mL in series [4]; 1 µg/mL (≈ 1.69 µM) in series [5]; 1 µg/mL (≈ 1.69 µM) in series [6]. Further, the results for the minimal inhibitory concentration (MIC) in series [7] and in series [8] were 1 µg/mL (≈ 1.69 µM) and 16 µg/mL (≈ 27.1 µM), respectively. The Ratio in [9] worked out at 8; in series [10] it was 4.
In the case of `O=C(O)[C@@H](Cc1ccccc1)N1C(=O)/C(=C/c2cn(-c3ccccc3)nc2-c2ccccc2F)SC1=S`, the MIC is 16 µg/mL (≈ 30.2 µM) in series [1]; 4 µg/mL (≈ 7.55 µM) in series [2]; over 64 µg/mL in series [3]; over 64 µg/mL in series [4]; 4 µg/mL (≈ 7.55 µM) in [5]; 4 µg/mL (≈ 7.55 µM) in series [6]. The values for the MIC in [7] and in series [8] were 2 µg/mL (≈ 3.78 µM) and 4 µg/mL (≈ 7.55 µM), respectively.
With `O=C(O)[C@@H](Cc1ccccc1)N1C(=O)/C(=C/c2cn(-c3ccccc3)nc2-c2ccccc2)SC1=S`, the MIC in series [1] is 8 µg/mL (≈ 15.6 µM); in series [2], 2 µg/mL (≈ 3.91 µM); in series [3], over 64 µg/mL; in series [4] it was over 64 µg/mL; in series [5] it was 4 µg/mL (≈ 7.82 µM); in [6], 4 µg/mL (≈ 7.82 µM). For the same compound, the MIC in series [7] and in [8] was 4 µg/mL (≈ 7.82 µM) each time.
As to `O=C(O)[C@@H](Cc1ccccc1)N1C(=O)/C(=C/c2cn(-c3ccccc3)nc2-c2ccc(Cl)cc2)SC1=S`, the MIC in series [1] is 2 µg/mL (≈ 3.66 µM); in [2], 2 µg/mL (≈ 3.66 µM); in series [3], over 64 µg/mL; in [4] it was over 64 µg/mL; in series [5], 2 µg/mL (≈ 3.66 µM); in series [6] it was 2 µg/mL (≈ 3.66 µM). Besides, the MIC in series [7] and in series [8] was 2 µg/mL (≈ 3.66 µM) throughout.
In general, IC50 refers to the concentration at which inhibition is half-maximal. As to `O=C(O)[C@@H](Cc1ccccc1)N1C(=O)/C(=C/c2cn(-c3ccccc3)nc2-c2ccccc2Cl)SC1=S`, the MIC in series [1] was 2 µg/mL (≈ 3.66 µM); in series [2], 2 µg/mL (≈ 3.66 µM); in [3] it was over 64 µg/mL; in [4], over 64 µg/mL; in series [5], 1 µg/mL (≈ 1.83 µM); in series [6], 1 µg/mL (≈ 1.83 µM). Moreover, the MIC stood at 2 µg/mL (≈ 3.66 µM) in series [7] and 1 µg/mL (≈ 1.83 µM) in [8]. Also, the Ratio in series [9] was found to be 8; in series [10], 4. Further, the IC50 in series [11] was 30.2 µg/mL (≈ 55.4 µM). The Activity entry in series [12] is on record as “Non-toxic”.
With `CCn1cc(C(=O)O)c(=O)c2cc(F)c(N3CCNCC3)cc21` [NORFLOXACIN], the MIC in series [1] came out at 2 µg/mL (≈ 6.26 µM); in series [2] it was 2 µg/mL (≈ 6.26 µM); in series [3], 16 µg/mL (≈ 50.1 µM); in series [4] it was 16 µg/mL (≈ 50.1 µM); in series [5] it was 8 µg/mL (≈ 25.1 µM); in series [6], 4 µg/mL (≈ 12.5 µM). Also, the MIC in [7] and in series [8] was over 64 µg/mL each time.
On to `O=C(O)[C@@H](Cc1ccccc1)N1C(=O)/C(=C/c2cn(-c3ccccc3)nc2-c2ccc([N+](=O)[O-])cc2)SC1=S`, for which the minimum inhibitory concentration (MIC) in series [1] was 16 µg/mL (≈ 28.7 µM); in series [2] it was 4 µg/mL (≈ 7.19 µM); in [3] it was over 64 µg/mL; in series [4], over 64 µg/mL; in series [5] it was 1 µg/mL (≈ 1.8 µM); in series [6], 1 µg/mL (≈ 1.8 µM). Moreover, the MIC in series [7] and in series [8] was 1 µg/mL (≈ 1.8 µM) each time. Moreover, the Ratio in [9] was determined as 8; in series [10] it was 4.
Take `Cc1onc(-c2ccccc2)c1C(=O)N[C@@H]1C(=O)N2[C@@H]1SC(C)(C)[C@@H]2C(=O)O` [OXACILLIN]: the MIC in [1] is 1 µg/mL (≈ 2.49 µM); in [2], 1 µg/mL (≈ 2.49 µM); in [3], over 64 µg/mL; in [4], over 64 µg/mL; in [5], over 64 µg/mL; in series [6] it was over 64 µg/mL. Moreover, the minimum inhibitory concentration (MIC) in series [7] and in [8] was 1 µg/mL (≈ 2.49 µM) each time.
In the case of `Cc1ccc(-c2nn(-c3ccccc3)cc2/C=C2\SC(=S)N([C@H](Cc3ccccc3)C(=O)O)C2=O)c(C)c1`, the MIC in series [1] is 2 µg/mL (≈ 3.71 µM); in series [2] it was 2 µg/mL (≈ 3.71 µM); in series [3] it was over 64 µg/mL; in series [4], over 64 µg/mL; in [5] it was 2 µg/mL (≈ 3.71 µM); in [6], 2 µg/mL (≈ 3.71 µM). Also, the MIC in series [7] is 2 µg/mL (≈ 3.71 µM); in [8] it was 1 µg/mL (≈ 1.85 µM).
